# In ChEMBL document CHEMBL2069268, “Opioid activity of spinally selective analogues of N-naphthoyl-β-naltrexamine in HEK-293 cells and mice” (J Med Chem, 2012):
# The source made the active and inactive calls.
# Key:
# [1] = target: Opioid receptors; mu & kappa (Homo sapiens) (UniProt P41145+P35372); experiment: Agonist activity at human mu-kappa opioid receptor expressed in HEK cells assessed as induction of intracellular calcium release by FLIPR assay; format: functional, cell-based; conditions: HEK293
# Opioid receptors; mu & kappa (Homo sapiens), sequence (P35372 whole entry, looked up): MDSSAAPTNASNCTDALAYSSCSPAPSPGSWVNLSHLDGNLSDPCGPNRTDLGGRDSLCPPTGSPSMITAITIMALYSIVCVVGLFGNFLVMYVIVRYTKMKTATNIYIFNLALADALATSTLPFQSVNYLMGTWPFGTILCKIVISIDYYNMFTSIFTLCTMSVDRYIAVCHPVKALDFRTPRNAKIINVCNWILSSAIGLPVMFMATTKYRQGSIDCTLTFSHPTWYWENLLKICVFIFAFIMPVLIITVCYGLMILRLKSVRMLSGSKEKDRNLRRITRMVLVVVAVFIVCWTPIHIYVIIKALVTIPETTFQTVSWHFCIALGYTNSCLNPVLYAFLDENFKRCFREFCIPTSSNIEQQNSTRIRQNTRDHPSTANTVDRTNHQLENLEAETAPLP
# Opioid receptors; mu & kappa (Homo sapiens), sequence (P41145 whole entry, looked up): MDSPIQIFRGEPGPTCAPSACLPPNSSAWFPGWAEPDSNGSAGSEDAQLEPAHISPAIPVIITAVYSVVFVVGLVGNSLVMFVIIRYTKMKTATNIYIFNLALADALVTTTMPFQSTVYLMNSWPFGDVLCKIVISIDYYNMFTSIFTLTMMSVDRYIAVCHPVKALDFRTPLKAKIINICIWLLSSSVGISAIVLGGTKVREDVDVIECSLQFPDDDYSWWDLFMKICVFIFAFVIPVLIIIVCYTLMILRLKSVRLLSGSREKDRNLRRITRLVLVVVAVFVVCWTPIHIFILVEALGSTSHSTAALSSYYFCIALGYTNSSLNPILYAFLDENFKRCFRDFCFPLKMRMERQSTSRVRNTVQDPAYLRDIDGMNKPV
# In short: (§1)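 HEK-293 cells stably carrying chimeric Δ6-Gαqi4-myr (zeocin selection, DMEM+10% FBS, 37 °C, 10% CO2) transiently transfected with opioid receptor DNA (200 ng/20,000 cells); seeded 24 h later; day 3 loaded with Ca2+ dye 60 min at 37 °C. After 30 s equilibration, ligand added over a concentration range; fluorescence read; ΔRFU (max−min) per concentration fitted by nonlinear regression; peak effect recorded; ≥3 independent runs, 4 internal replicates.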
# Mus musculus [2] = experiment: Antinociceptive effect in intrathecally dosed ICR-CD1 mouse by tail flick test; format: functional
# In short: (§2)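 Male ICR-CD1 mice (17–25 g), conscious, dosed intrathecally in 5 μl (10% DMSO stock diluted to ≤1% DMSO). Radiant-heat tail-flick; %MPE = (test−control)/(10−control)×100 with 10 s cutoff. Peak antinociception located by time course at 10, 20, 30, 60 min. ≥3 groups of 8–10 mice per curve, mice used once; ED50 with 95% CI by nonlinear regression.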
# Mus musculus [3] = experiment: Antinociceptive effect in intracerebroventricular dosed ICR-CD1 mouse by tail flick test; format: functional
# In short: (§3)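 Male ICR-CD1 mice (17–25 g), conscious, given compound i.c.v. in 5 μl (stock in 10% DMSO, diluted to ≤1% DMSO). Radiant-heat tail-flick latency, 10 s cutoff; %MPE = (test−control)/(10−control)×100. Peak time from time course at 10, 20, 30, 60 min. ≥3 groups of 8–10 mice per dose-response curve, each mouse used once; ED50 with 95% CI by nonlinear regression.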
# [4] = target: Delta-type opioid receptor (Homo sapiens) (UniProt P41143); experiment: Agonist activity at human delta opioid receptor expressed in HEK cells assessed as induction of intracellular calcium release by FLIPR assay; format: functional, cell-based; conditions: HEK293; in short: as §1
# Delta-type opioid receptor (Homo sapiens), sequence (P41143 whole entry): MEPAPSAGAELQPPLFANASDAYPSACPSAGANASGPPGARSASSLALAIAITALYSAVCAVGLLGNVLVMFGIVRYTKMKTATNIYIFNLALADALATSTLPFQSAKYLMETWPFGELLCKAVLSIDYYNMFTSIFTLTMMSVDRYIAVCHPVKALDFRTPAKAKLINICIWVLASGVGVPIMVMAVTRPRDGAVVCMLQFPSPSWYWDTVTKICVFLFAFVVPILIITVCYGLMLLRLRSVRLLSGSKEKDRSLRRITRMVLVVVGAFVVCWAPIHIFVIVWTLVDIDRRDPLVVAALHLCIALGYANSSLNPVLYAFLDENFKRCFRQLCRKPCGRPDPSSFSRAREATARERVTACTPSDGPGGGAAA
# [5] = target: Opioid receptors; mu & delta (Homo sapiens) (UniProt P41143+P35372); experiment: Agonist activity at human mu-delta opioid receptor expressed in HEK cells assessed as induction of intracellular calcium release by FLIPR assay; format: functional, cell-based; conditions: HEK293; in short: as §1
# Opioid receptors; mu & delta (Homo sapiens), sequence (P35372 whole entry, looked up): as the sequence (P35372 whole entry, looked up) above
# Opioid receptors; mu & delta (Homo sapiens), sequence (P41143 whole entry, looked up): as the sequence (P41143 whole entry) above
# Mus musculus [6] = experiment: Antinociceptive effect in intrathecally dosed ICR-CD1 mouse assessed as peak time effect by tail flick test; format: functional; in short: as §2
# Mus musculus [7] = experiment: Antinociceptive effect in intracerebroventricular dosed ICR-CD1 mouse assessed as peak time effect by tail flick test; format: functional; in short: as §3
# Mus musculus [8] = experiment: Toxicity in intrathecally dosed ICR-CD1 mouse assessed as dose tolerance after 24 hrs; format: organism-based; conditions: in vivo, icv_or_intrathecal
# In short: (§4)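 Acute 24 h tolerance in male ICR-CD1 mice by i.c.v. or i.t. route: highest (ED80–90) dose of the day-1 dose-response curve repeated on the same mice 24 h later; tail-flick %MPE compared between days; no significant difference taken as not tolerant.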
# Mus musculus [9] = experiment: Toxicity in intracerebroventricular dosed ICR-CD1 mouse assessed as dose tolerance after 24 hrs; format: organism-based; conditions: in vivo, icv_or_intrathecal; in short: as §4
# Mus musculus [10] = experiment: Antinociceptive effect in intrathecally dosed wild type ICR-CD1 mouse after 20 mins in presence of NTI; format: functional
# In short: (§5)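 Wild-type male ICR-CD1 mice dosed intrathecally in 5 μl (≤1% DMSO) with antagonist timed to peak with agonist: NTI 5 nmol/mouse or nor-BNI 2.5 nmol/mouse, each 20 min peak time.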
# Mus musculus [11] = experiment: Antinociceptive effect in intrathecally dosed wild type ICR-CD1 mouse after 20 mins in presence of nor-BNI; format: functional; in short: as §5
# Mus musculus [12] = experiment: Antinociceptive effect in intrathecally dosed MOR-KO mouse; format: functional, organism-based
# In short: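 MOR-KO mice, 13–15 weeks old, equal males and females, eight per group, given compound intrathecally in 5 μl (≤1% DMSO); antinociception scored by radiant-heat tail-flick as %MPE with 10 s cutoff.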
# [13] = target: Opioid receptors; delta & kappa (Homo sapiens) (UniProt P41145+P41143); experiment: Agonist activity at human delta-kappa opioid receptor expressed in HEK cells assessed as induction of intracellular calcium release by FLIPR assay; format: functional, cell-based; conditions: HEK293; in short: as §1
# Opioid receptors; delta & kappa (Homo sapiens), sequence (P41143 whole entry, looked up): as the sequence (P41143 whole entry) above
# Opioid receptors; delta & kappa (Homo sapiens), sequence (P41145 whole entry, looked up): as the sequence (P41145 whole entry, looked up) above
SMILES,Activity [1],MPE (Mus musculus [2]),MPE (Mus musculus [3]),Activity [4],Activity [5],Time (Mus musculus [6]),Time (Mus musculus [7]),Activity (Mus musculus [8]),ED50 (Mus musculus [2]),ED50 (Mus musculus [3]),Activity (Mus musculus [9]),ED50 (Mus musculus [10]),ED50 (Mus musculus [11]),Activity (Mus musculus [12]),Activity [13]
O=C(N[C@H]1CC[C@@]2(O)[C@H]3Cc4ccc(O)c5c4[C@@]2(CCN3CC2CC2)[C@H]1O5)c1ccc2ccccc2c1,inactive,<=60%,<=60%,,,,,,,,,,,,
O=C(N[C@@H]1CC[C@@]2(O)[C@H]3Cc4ccc(O)c5c4[C@@]2(CCN3CC2CC2)[C@H]1O5)c1nccc2ccccc12,Active,,,inactive,Active,20 min,10 min,Non-toxic,1408 pmol,2070 pmol,,,,,
Cl.O=C(N[C@@H]1CC[C@@]2(O)[C@H]3Cc4ccc(O)c5c4[C@@]2(CCN3CC2CC2)[C@H]1O5)c1ccc2ccccc2c1,Active,,,,,5 min,20 min,Non-toxic,18.7 pmol,2060 pmol,Toxic,,,,
O=C(N[C@@H]1CC[C@@]2(O)[C@H]3Cc4ccc(O)c5c4[C@@]2(CCN3CC2CC2)[C@H]1O5)c1cccc2ncccc12,,<=60%,<=60%,inactive,,,,,,,,,,,
O=C(N[C@@H]1CC[C@@]2(O)[C@H]3Cc4ccc(O)c5c4[C@@]2(CCN3CC2CC2)[C@H]1O5)c1cnc2ccccc2n1,Active,,,inactive,Active,5 min,,Non-toxic,50.8 pmol,757.2 pmol,,,,,
COc1cc2ccccc2cc1C(=O)N[C@@H]1CC[C@@]2(O)[C@H]3Cc4ccc(O)c5c4[C@@]2(CCN3CC2CC2)[C@H]1O5,,,,Active,,5 min,,Non-toxic,115.1 pmol,312.4 pmol,Toxic,,,,
COc1ccc2cc(C(=O)N[C@@H]3CC[C@@]4(O)[C@H]5Cc6ccc(O)c7c6[C@@]4(CCN5CC4CC4)[C@H]3O7)ccc2c1,,<=60%,<=60%,,,5 min,10 min,,,,,,,,
CN(C(=O)c1ccc2ccccc2c1)[C@@H]1CC[C@@]2(O)[C@H]3Cc4ccc(O)c5c4[C@@]2(CCN3CC2CC2)[C@H]1O5,inactive,<=60%,<=60%,Active,,,,,,,,,,,
O=C(N[C@@H]1CC[C@@]2(O)[C@H]3Cc4ccc(O)c5c4[C@@]2(CCN3CC2CC2)[C@H]1O5)c1ccc2cc(F)ccc2c1,,,<=60%,Active,,20 min,,Non-toxic,81.1 pmol,,,5 nmol,2.5 nmol,inactive,
O=C(N[C@@H]1CC[C@@]2(O)[C@H]3Cc4ccc(O)c5c4[C@@]2(CCN3CC2CC2)[C@H]1O5)c1cccc2ccccc12,Active,,<=60%,,,,,,20.9 pmol,,Toxic,,,,Active
